Experiment [1] has as its target Tyrosine-protein kinase ABL1 (Homo sapiens) (UniProt P00519). Kind of experiment: Binding affinity to wild-type human phosphorylated ABL1 (S229 to K512 residues) expressed in mammalian expression system assessed as remaining unbound target protein level at 1000 nM by Kinomescan method relative to control.
Another experiment is filed under the species Homo sapiens. Kind of experiment: Selectivity ratio of IC50 for recombinant GST-tagged inactive state of human CDK11 to IC50 for recombinant full length His-tagged human CDK9/CyclinT1.
The target in experiment [2] is Epithelial discoidin domain-containing receptor 1 (Homo sapiens) (UniProt Q08345). Put plainly: Binding affinity to wild-type human partial length DDR1 (R565 to V876 residues) expressed in bacterial expression system assessed as remaining unbound target protein level at 1000 nM by Kinomescan method relative to control.
For experiment [3], the target named is Mitogen-activated protein kinase kinase kinase 7 (Homo sapiens) (UniProt O43318). Put plainly: Binding affinity to wild-type human partial length TAK1 (M1 to Q303 residues) expressed in mammalian expression system assessed as remaining unbound target protein level at 1000 nM by Kinomescan method relative to control.
Experiment [4] concerns the target Tyrosine-protein kinase receptor UFO (Homo sapiens) (UniProt P30530). Kind of experiment: Binding affinity to wild-type human partial length AXL (R497 to Y821 residues) expressed in bacterial expression system assessed as remaining unbound target protein level at 1000 nM by Kinomescan method relative to control. The gist of the method:
(§1)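 KINOMEscan competition binding profile across a panel of 468 kinases and mutants, with the inhibitor tested at a single concentration of 1 μM. Binding is reported as percent of control, meaning signal relative to a DMSO control.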

Experiment [5] concerns the target Testis-specific serine/threonine-protein kinase 3 (Homo sapiens) (UniProt Q96PN8). Put plainly: Binding affinity to wild-type human full length TSSK3 (M1 to T268 residues) expressed in mammalian expression system assessed as remaining unbound target protein level at 1000 nM by Kinomescan method relative to control. The gist of the method: as §1
Experiment [6] concerns the target Phosphatidylinositol 4-kinase beta (Homo sapiens) (UniProt Q9UBF8). Kind of experiment: Binding affinity to wild-type human full length PIK4CB (M1 to M828 residues) expressed in mammalian expression system assessed as remaining unbound target protein level at 1000 nM by Kinomescan method relative to control. In a few lines: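 Profiled in a KINOMEscan binding panel with the inhibitor at a single concentration of 1 μM. Binding to each kinase was read out as percent of control, relative to a DMSO control. Strong binders were defined as those with a percent control value below 1.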

Experiment [7] addresses Serine/threonine-protein kinase MRCK alpha (Homo sapiens) (UniProt Q5VT25). Put plainly: Binding affinity to wild-type human partial length MRCKA (L57 to V418 residues) expressed in bacterial expression system assessed as remaining unbound target protein level at 1000 nM by Kinomescan method relative to control.
In experiment [8] the target is Calcium-dependent protein kinase 1 (Plasmodium falciparum) (UniProt P62344). Put plainly: Binding affinity to wild-type Plasmodium falciparum full length CDPK1 (M1 to S524 residues) expressed in mammalian expression system assessed as remaining unbound target protein level at 1000 nM by Kinomescan method relative to control. The gist of the method: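 KINOMEscan competitive binding profile at 1 μM inhibitor. Remaining target binding reported as percent of DMSO control.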
Sequence of Calcium-dependent protein kinase 1 (Plasmodium falciparum) (P62344 2-524 limits assumed): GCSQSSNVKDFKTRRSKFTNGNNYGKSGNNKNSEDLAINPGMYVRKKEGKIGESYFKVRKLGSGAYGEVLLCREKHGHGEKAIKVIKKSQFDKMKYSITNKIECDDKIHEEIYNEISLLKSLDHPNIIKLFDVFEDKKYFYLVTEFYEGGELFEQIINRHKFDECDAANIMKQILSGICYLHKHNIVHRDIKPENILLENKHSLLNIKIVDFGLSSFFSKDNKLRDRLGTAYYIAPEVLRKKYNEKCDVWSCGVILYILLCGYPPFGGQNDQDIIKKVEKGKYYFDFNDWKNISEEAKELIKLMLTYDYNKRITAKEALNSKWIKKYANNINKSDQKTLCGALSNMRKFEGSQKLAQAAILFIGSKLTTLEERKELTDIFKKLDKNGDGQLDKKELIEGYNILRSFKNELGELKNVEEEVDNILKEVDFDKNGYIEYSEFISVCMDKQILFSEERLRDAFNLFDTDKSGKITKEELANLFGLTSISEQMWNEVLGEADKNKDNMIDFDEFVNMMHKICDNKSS

For experiment [9], the system named is Phosphatidylinositol 4,5-bisphosphate 3-kinase catalytic subunit alpha isoform (Homo sapiens), P42336 [I800L]. Put plainly: Binding affinity to human partial length PIK3CA I800L mutant (R108 to N1068 residues) expressed in mammalian expression system assessed as remaining unbound target protein level at 1000 nM by Kinomescan method relative to control. In a few lines: (§2)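 KINOMEscan competition-binding profiling across the panel of 468 kinases and mutants, with inhibitor tested at 1 μM. Binding is expressed as percent of control, with DMSO as the reference control.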

Experiment [10] deals with Phosphatidylinositol 4,5-bisphosphate 3-kinase catalytic subunit alpha isoform (Homo sapiens) (UniProt P42336). Put plainly: Binding affinity to wild-type human partial length PIK3CA (R108 to N1068 residues) expressed in mammalian expression system assessed as remaining unbound target protein level at 1000 nM by Kinomescan method relative to control.
Sequence of Phosphatidylinositol 4,5-bisphosphate 3-kinase catalytic subunit alpha isoform (Homo sapiens) (P42336 whole entry, the tested form may be a part, canonical isoform): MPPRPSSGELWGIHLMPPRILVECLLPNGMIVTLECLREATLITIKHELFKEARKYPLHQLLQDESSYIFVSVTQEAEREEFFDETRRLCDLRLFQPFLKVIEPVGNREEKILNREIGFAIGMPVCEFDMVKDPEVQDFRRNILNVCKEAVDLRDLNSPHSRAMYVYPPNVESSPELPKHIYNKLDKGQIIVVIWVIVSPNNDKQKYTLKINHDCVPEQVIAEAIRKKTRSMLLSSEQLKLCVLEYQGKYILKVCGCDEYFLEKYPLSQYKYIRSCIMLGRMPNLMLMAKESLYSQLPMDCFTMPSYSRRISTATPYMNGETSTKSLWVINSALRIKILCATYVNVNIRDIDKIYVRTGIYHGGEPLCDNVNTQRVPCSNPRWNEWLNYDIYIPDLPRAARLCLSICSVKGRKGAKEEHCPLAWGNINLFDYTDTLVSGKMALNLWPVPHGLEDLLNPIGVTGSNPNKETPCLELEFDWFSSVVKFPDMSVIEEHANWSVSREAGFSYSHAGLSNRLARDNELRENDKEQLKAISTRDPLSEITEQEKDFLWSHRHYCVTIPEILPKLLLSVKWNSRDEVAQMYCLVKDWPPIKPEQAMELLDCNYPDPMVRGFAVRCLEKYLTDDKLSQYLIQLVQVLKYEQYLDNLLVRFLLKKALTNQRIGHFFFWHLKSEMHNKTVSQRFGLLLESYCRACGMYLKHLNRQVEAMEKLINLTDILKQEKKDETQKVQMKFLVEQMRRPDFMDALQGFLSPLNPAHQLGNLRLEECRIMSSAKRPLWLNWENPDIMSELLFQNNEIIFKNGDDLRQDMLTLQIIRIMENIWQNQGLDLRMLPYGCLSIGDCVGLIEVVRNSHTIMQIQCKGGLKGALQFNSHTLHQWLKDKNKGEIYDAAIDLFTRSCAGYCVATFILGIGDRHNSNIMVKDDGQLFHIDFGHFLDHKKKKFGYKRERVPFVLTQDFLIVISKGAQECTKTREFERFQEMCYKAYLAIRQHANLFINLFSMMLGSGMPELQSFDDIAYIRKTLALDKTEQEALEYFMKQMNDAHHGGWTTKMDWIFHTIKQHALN
The target in experiment [11] is Receptor tyrosine-protein kinase erbB-2 (Homo sapiens) (UniProt P04626). Kind of experiment: Binding affinity to wild-type human partial length ERBB2 (K646 to V1225 residues) expressed in mammalian expression system assessed as remaining unbound target protein level at 1000 nM by Kinomescan method relative to control.
Sequence of Receptor tyrosine-protein kinase erbB-2 (Homo sapiens) (P04626 whole entry, the tested form may be a part): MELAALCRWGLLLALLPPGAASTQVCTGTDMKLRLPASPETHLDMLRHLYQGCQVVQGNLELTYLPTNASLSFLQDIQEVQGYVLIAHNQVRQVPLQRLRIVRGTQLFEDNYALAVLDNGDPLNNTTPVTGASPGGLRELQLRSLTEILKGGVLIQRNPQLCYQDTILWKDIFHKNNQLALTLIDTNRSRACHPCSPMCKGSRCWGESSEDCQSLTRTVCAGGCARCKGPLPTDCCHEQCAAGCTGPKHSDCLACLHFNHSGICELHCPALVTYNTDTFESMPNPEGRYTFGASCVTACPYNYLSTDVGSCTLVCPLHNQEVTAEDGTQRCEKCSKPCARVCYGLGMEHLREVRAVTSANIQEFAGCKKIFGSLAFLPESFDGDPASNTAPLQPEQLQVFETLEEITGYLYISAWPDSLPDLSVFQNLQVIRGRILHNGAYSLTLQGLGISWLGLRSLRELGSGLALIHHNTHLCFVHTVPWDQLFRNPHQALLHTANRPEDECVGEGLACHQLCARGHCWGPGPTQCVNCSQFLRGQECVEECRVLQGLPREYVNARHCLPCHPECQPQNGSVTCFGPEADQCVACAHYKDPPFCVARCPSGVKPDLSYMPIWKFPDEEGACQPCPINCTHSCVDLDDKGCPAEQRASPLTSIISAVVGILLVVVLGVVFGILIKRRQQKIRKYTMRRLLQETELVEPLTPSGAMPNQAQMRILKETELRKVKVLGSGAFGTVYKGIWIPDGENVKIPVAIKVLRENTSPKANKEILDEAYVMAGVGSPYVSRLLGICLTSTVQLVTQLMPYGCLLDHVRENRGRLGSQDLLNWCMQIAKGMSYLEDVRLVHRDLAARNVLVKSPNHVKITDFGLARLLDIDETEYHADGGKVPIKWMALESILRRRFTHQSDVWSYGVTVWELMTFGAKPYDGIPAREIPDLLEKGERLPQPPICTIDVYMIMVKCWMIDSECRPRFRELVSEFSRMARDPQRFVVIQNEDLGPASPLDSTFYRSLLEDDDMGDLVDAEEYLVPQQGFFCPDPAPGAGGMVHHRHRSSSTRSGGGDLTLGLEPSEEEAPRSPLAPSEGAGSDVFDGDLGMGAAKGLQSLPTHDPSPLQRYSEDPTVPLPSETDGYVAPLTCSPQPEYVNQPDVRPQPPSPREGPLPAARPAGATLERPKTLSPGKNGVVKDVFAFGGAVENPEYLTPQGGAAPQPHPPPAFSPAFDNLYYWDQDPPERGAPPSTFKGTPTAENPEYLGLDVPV
For experiment [12], the target named is Mitogen-activated protein kinase 10 (Homo sapiens) (UniProt P53779). Put plainly: Binding affinity to wild-type human partial length JNK3 (V28 to Q422 residues) expressed in mammalian expression system assessed as remaining unbound target protein level at 1000 nM by Kinomescan method relative to control. The gist of the method:
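KINOMEscan binding panel of 468 kinases/mutants. Inhibitor was tested at a single concentration of 1 μM. Binding is reported as percent of control, defined relative to a DMSO control.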

The target in experiment [13] is Mitogen-activated protein kinase kinase kinase 5 (Homo sapiens) (UniProt Q99683). Put plainly: Binding affinity to wild-type human partial length ASK1 (E648 to S964 residues) expressed in bacterial expression system assessed as remaining unbound target protein level at 1000 nM by Kinomescan method relative to control. The gist of the method:
as §1

In experiment [14] the target is Protein kinase C eta type (Homo sapiens) (UniProt P24723). Put plainly: Binding affinity to wild-type human partial length PRKCH (S324 to P683 residues) expressed in bacterial expression system assessed as remaining unbound target protein level at 1000 nM by Kinomescan method relative to control.
The subject of experiment [15] is Epidermal growth factor receptor (Homo sapiens), P00533 [G719S]. Kind of experiment: Binding affinity to human partial length EGFR G719S mutant (R669 to V1011 residues) expressed in bacterial expression system assessed as remaining unbound target protein level at 1000 nM by Kinomescan method relative to control. In a few lines: as §2
Experiment [16] has as its target SRSF protein kinase 3 (Homo sapiens) (UniProt Q9UPE1). Kind of experiment: Binding affinity to wild-type human partial length SRPK3 (P41 to P567 residues) expressed in bacterial expression system assessed as remaining unbound target protein level at 1000 nM by Kinomescan method relative to control.
For experiment [17], the target named is Serine/threonine-protein kinase 38 (Homo sapiens) (UniProt Q15208). Put plainly: Binding affinity to wild-type human partial length NDR1 (N33 to E449 residues) expressed in mammalian expression system assessed as remaining unbound target protein level at 1000 nM by Kinomescan method relative to control.
Sequence of Serine/threonine-protein kinase 38 (Homo sapiens) (Q15208 2-465 limits assumed): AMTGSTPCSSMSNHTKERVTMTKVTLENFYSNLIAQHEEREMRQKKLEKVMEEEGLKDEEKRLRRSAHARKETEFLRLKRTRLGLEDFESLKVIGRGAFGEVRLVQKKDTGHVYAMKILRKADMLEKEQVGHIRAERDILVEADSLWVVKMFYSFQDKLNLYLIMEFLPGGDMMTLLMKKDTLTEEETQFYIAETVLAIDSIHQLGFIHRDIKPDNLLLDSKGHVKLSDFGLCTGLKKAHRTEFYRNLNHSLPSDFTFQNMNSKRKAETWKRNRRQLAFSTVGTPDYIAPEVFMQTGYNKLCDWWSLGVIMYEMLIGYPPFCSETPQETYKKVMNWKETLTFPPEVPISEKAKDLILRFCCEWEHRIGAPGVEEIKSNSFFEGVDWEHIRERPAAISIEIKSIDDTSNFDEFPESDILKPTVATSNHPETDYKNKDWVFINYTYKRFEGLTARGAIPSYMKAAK
In experiment [18] the target is Cyclin-dependent kinase 14/Cyclin-Y (Homo sapiens, UniProt O94921). Kind of experiment: Inhibition of recombinant GST-tagged human full length CDK14/cyclin Y (2 to end residues). Format: protein-complex assay.
In experiment [19] the target is Serine/threonine-protein kinase PAK 6 (Homo sapiens) (UniProt Q9NQU5). Put plainly: Binding affinity to wild-type human partial length PAK6 (N298 to C681 residues) expressed in bacterial expression system assessed as remaining unbound target protein level at 1000 nM by Kinomescan method relative to control.
In experiment [20] the target is Cyclin-dependent kinase 17 (Homo sapiens) (UniProt Q00537). Put plainly: Binding affinity to wild-type human full length PCTK2 (M1 to F523 residues) expressed in bacterial expression system assessed as remaining unbound target protein level at 1000 nM by Kinomescan method relative to control. In a few lines:
as §1

Molecules are shown by their SMILES.

Among the data in ChEMBL document CHEMBL4261600 (Eur J Med Chem, 2018) are Activity, Ratio IC50 and IC50 values, retold here.

As usually defined, the IC50 is the concentration that inhibits the measured activity by half.

Sequence of Serine/threonine-protein kinase MRCK alpha (Homo sapiens) (Q5VT25 whole entry, the tested form may be a part): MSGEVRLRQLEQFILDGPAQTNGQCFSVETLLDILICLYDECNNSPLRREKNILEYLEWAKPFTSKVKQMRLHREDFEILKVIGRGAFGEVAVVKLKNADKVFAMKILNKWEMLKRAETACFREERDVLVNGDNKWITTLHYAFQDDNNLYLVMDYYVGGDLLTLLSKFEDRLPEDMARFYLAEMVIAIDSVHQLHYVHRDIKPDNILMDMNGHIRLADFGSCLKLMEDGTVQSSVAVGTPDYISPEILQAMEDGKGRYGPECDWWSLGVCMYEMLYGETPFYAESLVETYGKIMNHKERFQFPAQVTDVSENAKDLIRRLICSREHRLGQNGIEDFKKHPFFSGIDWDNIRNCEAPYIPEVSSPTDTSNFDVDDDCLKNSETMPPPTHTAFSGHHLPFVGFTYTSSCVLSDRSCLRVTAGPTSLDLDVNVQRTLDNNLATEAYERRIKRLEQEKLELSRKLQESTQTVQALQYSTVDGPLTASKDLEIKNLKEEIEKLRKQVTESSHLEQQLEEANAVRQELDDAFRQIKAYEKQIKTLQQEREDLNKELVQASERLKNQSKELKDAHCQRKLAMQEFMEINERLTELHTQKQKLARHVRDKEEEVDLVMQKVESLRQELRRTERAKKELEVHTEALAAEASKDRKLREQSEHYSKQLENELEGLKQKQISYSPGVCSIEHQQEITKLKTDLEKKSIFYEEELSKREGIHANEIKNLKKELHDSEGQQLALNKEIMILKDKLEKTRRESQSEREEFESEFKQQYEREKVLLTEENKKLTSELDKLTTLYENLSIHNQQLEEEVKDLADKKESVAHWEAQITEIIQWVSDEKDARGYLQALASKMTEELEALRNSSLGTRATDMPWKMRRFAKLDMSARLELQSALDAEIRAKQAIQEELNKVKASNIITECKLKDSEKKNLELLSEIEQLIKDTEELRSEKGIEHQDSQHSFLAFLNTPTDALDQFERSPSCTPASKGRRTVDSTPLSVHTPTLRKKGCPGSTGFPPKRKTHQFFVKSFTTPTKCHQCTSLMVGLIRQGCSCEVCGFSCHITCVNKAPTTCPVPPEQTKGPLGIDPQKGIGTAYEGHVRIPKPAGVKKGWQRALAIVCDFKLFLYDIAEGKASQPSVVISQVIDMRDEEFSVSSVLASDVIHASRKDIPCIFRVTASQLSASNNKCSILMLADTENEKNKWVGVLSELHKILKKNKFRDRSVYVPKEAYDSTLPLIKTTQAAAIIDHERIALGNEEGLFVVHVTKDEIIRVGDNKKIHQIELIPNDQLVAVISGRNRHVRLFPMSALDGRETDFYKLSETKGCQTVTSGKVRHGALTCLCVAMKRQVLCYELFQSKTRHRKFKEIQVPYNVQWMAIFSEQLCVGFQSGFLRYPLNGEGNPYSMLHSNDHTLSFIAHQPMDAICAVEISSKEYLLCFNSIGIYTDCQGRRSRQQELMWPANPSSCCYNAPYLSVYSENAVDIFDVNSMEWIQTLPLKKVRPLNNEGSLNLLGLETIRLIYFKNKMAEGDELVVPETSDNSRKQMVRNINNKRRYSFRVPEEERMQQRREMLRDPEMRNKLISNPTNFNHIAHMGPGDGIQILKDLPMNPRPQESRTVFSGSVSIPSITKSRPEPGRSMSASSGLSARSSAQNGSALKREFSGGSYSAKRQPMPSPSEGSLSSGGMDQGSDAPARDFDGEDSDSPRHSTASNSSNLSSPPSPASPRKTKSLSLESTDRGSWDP

In the case of `COCCN[C@H]1CC[C@H](Nc2cc(-c3csc(NCC4(C#N)CCOCC4)n3)c(Cl)cn2)CC1`, the Activity is 91% in [1]; 89% in [2]; 100% in experiment [3]; 91% in experiment [4]; 99% in experiment [5]; 100% in experiment [6]. The Activity came out at 83% in experiment [7]; 77% in experiment [8]; 90% in [9]; 95% in experiment [10]; 97% in experiment [11]; 7.1% in experiment [12]. In addition, the Activity stood at 77% in experiment [13]; 98% in experiment [14]; 82% in [15]; 98% in experiment [16]; 78% in [17]; 92% in [19]. Besides, the Activity in experiment [20] came out at 32%. In the experiment filed under Homo sapiens, the Ratio IC50 was over 1000. Also, the concentration for half-maximal inhibition (IC50) in [18] came to 1680 nM.
